Test results as given in ChEMBL document CHEMBL4229342, “Synthesis of novel proxyphylline derivatives with dual Anti-Candida albicans and anticancer activity” (Eur J Med Chem, 2018).

What was measured:
Assay type in all cases: functional
CCRF-CEM [1] = experiment: Antiproliferative activity against human CCRF-CEM cells assessed as cell viability at 50 uM after 72 hrs by MTT assay; settings: read-out: Activity
How it was run: (§1)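 MTT viability assay in CCRF-CEM and MCF-7 cells after 72 h exposure at 25, 50, 100 and 200 µM. Results are relative to control cells without inhibitor in 0.5% DMSO. Done in triplicate; values are means ± SD of three independent experiments.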

Candida albicans [2] = experiment: Growth inhibition of Candida albicans ATCC 90028 at 1 ug/ml incubated for 4 hrs at 35 degC by broth microdilution method relative to control; settings: ATCC 90028, 4 h, read-out: GI
Candida albicans [3] = experiment: Growth inhibition of Candida albicans ATCC 90028 at 0.125 ug/ml incubated for 18 hrs at 35 degC by broth microdilution method relative to control; settings: ATCC 90028, 18 h, read-out: GI
Candida albicans [4] = experiment: Growth inhibition of Candida albicans ATCC 90028 at 8 ug/ml incubated for 18 hrs at 35 degC by broth microdilution method relative to control; settings: ATCC 90028, 18 h, read-out: GI
Candida albicans [5] = experiment: Growth inhibition of Candida albicans ATCC 90028 at 0.0625 ug/ml incubated for 18 hrs at 35 degC by broth microdilution method relative to control; settings: ATCC 90028, 18 h, read-out: GI
CCRF-CEM [6] = experiment: Antiproliferative activity against human CCRF-CEM cells assessed as cell viability at 200 uM after 72 hrs by MTT assay; settings: read-out: Activity; how it was run: as §1
Candida albicans [7] = experiment: Growth inhibition of Candida albicans ATCC 90028 at 0.0313 ug/ml incubated for 18 hrs at 35 degC by broth microdilution method relative to control; settings: ATCC 90028, 18 h, read-out: GI
Candida albicans [8] = experiment: Fungicidal activity against Candida albicans ATCC 90028 assessed as log reduction in cell viability at 16 ug/ml after 48 hrs at 35 degC
How it was run: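 MFC assay on C. albicans ATCC 90028 following M27-A3, at the molar equivalent of 16 µg/mL. CFU of treated cells were compared with CFU of the untreated inoculum. Activity is given as lg R = lg CFU/mL control − lg CFU/mL treated, and lg R ≥3 was defined as fungicidal. Values are means of two independent experiments.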

MCF7 [9] = experiment: Antiproliferative activity against human MCF7 cells assessed as cell viability at 50 uM after 72 hrs by MTT assay; settings: MCF7, 72 h, read-out: Activity; how it was run: as §1
CCRF-CEM [10] = experiment: Antiproliferative activity against human CCRF-CEM cells assessed as cell viability at 25 uM after 72 hrs by MTT assay; settings: read-out: Activity; how it was run: as §1
Candida albicans [11] = experiment: Growth inhibition of Candida albicans ATCC 90028 at 16 ug/ml incubated for 48 hrs at 35 degC by broth microdilution method relative to control; settings: ATCC 90028, 48 h, read-out: GI
Candida albicans [12] = experiment: Growth inhibition of Candida albicans ATCC 90028 at 1 ug/ml incubated for 18 hrs at 35 degC by broth microdilution method relative to control; settings: ATCC 90028, 18 h, read-out: GI
Candida albicans [13] = experiment: Growth inhibition of Candida albicans ATCC 90028 at 0.5 ug/ml incubated for 4 hrs at 35 degC by broth microdilution method relative to control; settings: ATCC 90028, 4 h, read-out: GI
MCF7 [14] = experiment: Antiproliferative activity against human MCF7 cells assessed as cell viability at 25 uM after 72 hrs by MTT assay; settings: MCF7, 72 h, read-out: Activity; how it was run: as §1
Candida albicans [15] = experiment: Growth inhibition of Candida albicans ATCC 90028 at 2 ug/ml incubated for 4 hrs at 35 degC by broth microdilution method relative to control; settings: ATCC 90028, 4 h, read-out: GI
Candida albicans [16] = experiment: Growth inhibition of Candida albicans ATCC 90028 at 0.0313 ug/ml incubated for 4 hrs at 35 degC by broth microdilution method relative to control; settings: ATCC 90028, 4 h, read-out: GI
Candida albicans [17] = experiment: Growth inhibition of Candida albicans ATCC 90028 at 16 ug/ml incubated for 18 hrs at 35 degC by broth microdilution method relative to control; settings: ATCC 90028, 18 h, read-out: GI
MCF7 [18] = experiment: Antiproliferative activity against human MCF7 cells assessed as cell viability at 200 uM after 72 hrs by MTT assay; settings: MCF7, 72 h, read-out: Activity; how it was run: as §1
Candida albicans [19] = experiment: Growth inhibition of Candida albicans ATCC 90028 at 0.5 ug/ml incubated for 18 hrs at 35 degC by broth microdilution method relative to control; settings: ATCC 90028, 18 h, read-out: GI
Candida albicans [20] = experiment: Growth inhibition of Candida albicans ATCC 90028 at 0.25 ug/ml incubated for 18 hrs at 35 degC by broth microdilution method relative to control; settings: ATCC 90028, 18 h, read-out: GI
Candida albicans [21] = experiment: Growth inhibition of Candida albicans ATCC 90028 at 8 ug/ml incubated for 48 hrs at 35 degC by broth microdilution method relative to control; settings: ATCC 90028, 48 h, read-out: GI
Candida albicans [22] = experiment: Growth inhibition of Candida albicans ATCC 90028 at 4 ug/ml incubated for 18 hrs at 35 degC by broth microdilution method relative to control; settings: ATCC 90028, 18 h, read-out: GI
Candida albicans [23] = experiment: Growth inhibition of Candida albicans ATCC 90028 at 0.25 ug/ml incubated for 4 hrs at 35 degC by broth microdilution method relative to control; settings: ATCC 90028, 4 h, read-out: GI
Candida albicans [24] = experiment: Growth inhibition of Candida albicans ATCC 90028 at 2 ug/ml incubated for 18 hrs at 35 degC by broth microdilution method relative to control; settings: ATCC 90028, 18 h, read-out: GI
CCRF-CEM [25] = experiment: Antiproliferative activity against human CCRF-CEM cells assessed as cell viability at 100 uM after 72 hrs by MTT assay; settings: read-out: Activity; how it was run: as §1
Candida albicans [26] = experiment: Growth inhibition of Candida albicans ATCC 90028 at 8 ug/ml incubated for 4 hrs at 35 degC by broth microdilution method relative to control; settings: ATCC 90028, 4 h, read-out: GI
Candida albicans [27] = experiment: Growth inhibition of Candida albicans ATCC 90028 at 0.0625 ug/ml incubated for 4 hrs at 35 degC by broth microdilution method relative to control; settings: ATCC 90028, 4 h, read-out: GI
MCF7 [28] = experiment: Antiproliferative activity against human MCF7 cells assessed as cell viability at 100 uM after 72 hrs by MTT assay; settings: MCF7, 72 h, read-out: Activity; how it was run: as §1
Candida albicans [29] = experiment: Growth inhibition of Candida albicans ATCC 90028 at 0.125 ug/ml incubated for 4 hrs at 35 degC by broth microdilution method relative to control; settings: ATCC 90028, 4 h, read-out: GI

In the case of `CC(Cn1cnc2c1c(=O)n(C)c(=O)n2C)OC(=O)CC(=O)c1ccc(F)cc1` (centres undefined), the viability at 50 µM (CCRF-CEM [1]) is reported as 51.1%, the inhibition of growth at 1 µg/mL (Candida albicans [2]) is reported as 100% and the inhibition of growth at 0.125 µg/mL (Candida albicans [3]) is reported as 99.8%. It also gave an inhibition of growth at 8 µg/mL (Candida albicans [4]) of 99.8%, an inhibition of growth at 0.0625 µg/mL (Candida albicans [5]) of 99.9% and a viability at 200 µM (CCRF-CEM [6]) of 20.1%. For the same compound, the inhibition of growth at 0.0313 µg/mL (Candida albicans [7]) was 99.7%, the “log(activity)” value (Candida albicans [8]) was 0.9 and the viability at 50 µM (MCF7 [9]) was 77.9%. The viability at 25 µM (CCRF-CEM [10]) was 83.5%, the inhibition of growth at 16 µg/mL (Candida albicans [11]) was 99.7% and the inhibition of growth at 1 µg/mL (Candida albicans [12]) was 100%. The inhibition of growth at 0.5 µg/mL (Candida albicans [13]) was 99.3%, the viability at 25 µM (MCF7 [14]) was 88.5% and the inhibition of growth at 2 µg/mL (Candida albicans [15]) was 99.3%. For the same compound, the inhibition of growth at 0.0313 µg/mL (Candida albicans [16]) was 98.9%, the inhibition of growth at 16 µg/mL (Candida albicans [17]) was 100% and the viability at 200 µM (MCF7 [18]) was 76.8%. For the same compound, the inhibition of growth at 0.5 µg/mL (Candida albicans [19]) was 99.7%, the inhibition of growth at 0.25 µg/mL (Candida albicans [20]) was 99.7% and the inhibition of growth at 8 µg/mL (Candida albicans [21]) was 99.3%. It also gave an inhibition of growth at 4 µg/mL (Candida albicans [22]) of 100%, an inhibition of growth at 0.25 µg/mL (Candida albicans [23]) of 99.3% and an inhibition of growth at 2 µg/mL (Candida albicans [24]) of 100%. For the same compound, the viability at 100 µM (CCRF-CEM [25]) was 43.8%, the inhibition of growth at 8 µg/mL (Candida albicans [26]) was 99.4% and the inhibition of growth at 0.0625 µg/mL (Candida albicans [27]) was 99.3%. It also gave a viability at 100 µM (MCF7 [28]) of 83.8% and an inhibition of growth at 0.125 µg/mL (Candida albicans [29]) of 99.5%.
